ChEMBL document CHEMBL4680183, “1,2,3-Triazole-Chalcone hybrids: Synthesis, in vitro cytotoxic activity and mechanistic investigation of apoptosis induction in multiple myeloma RPMI-8226” (Eur J Med Chem, 2020)
One block for each compound: values may come before it.

Key:
Histone deacetylase 1 = Histone deacetylase 1 (Homo sapiens, UniProt Q13547); test: Inhibition of HDAC1 in human RPMI-8226 cells incubated for 2 hrs by ELISA; type: cell-based
How it was run: (§1)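 Target levels measured by ELISA kits in RPMI-8226 cells. Cells were seeded and grown 24 h at 37 °C, then exposed 72 h to a semi-log series of concentrations. Sample was incubated 2 h at 37 °C, followed by detection reagents A and B (1 h each), TMB substrate and stop solution, with OD read at 450 nm. IC50 was taken from sigmoidal dose-response nonlinear regression of % activity.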

Histone deacetylase 2 = Histone deacetylase 2 (Homo sapiens, UniProt Q92769); test: Inhibition of HDAC2 in human RPMI-8226 cells incubated for 2 hrs by ELISA; type: cell-based; how it was run: as §1
Histone deacetylase 3 = Histone deacetylase 3 (Homo sapiens, UniProt O15379); test: Inhibition of HDAC3 in human RPMI-8226 cells incubated for 2 hrs by ELISA; type: cell-based; how it was run: as §1
Histone deacetylase 8 = biological target: T1, Histone deacetylase 8 (Homo sapiens, UniProt Q9BY41); test: Inhibition of HDAC8 in human RPMI-8226 cells incubated for 2 hrs by ELISA; type: cell-based; how it was run: as §1
T1 sequence (Q9BY41 whole entry): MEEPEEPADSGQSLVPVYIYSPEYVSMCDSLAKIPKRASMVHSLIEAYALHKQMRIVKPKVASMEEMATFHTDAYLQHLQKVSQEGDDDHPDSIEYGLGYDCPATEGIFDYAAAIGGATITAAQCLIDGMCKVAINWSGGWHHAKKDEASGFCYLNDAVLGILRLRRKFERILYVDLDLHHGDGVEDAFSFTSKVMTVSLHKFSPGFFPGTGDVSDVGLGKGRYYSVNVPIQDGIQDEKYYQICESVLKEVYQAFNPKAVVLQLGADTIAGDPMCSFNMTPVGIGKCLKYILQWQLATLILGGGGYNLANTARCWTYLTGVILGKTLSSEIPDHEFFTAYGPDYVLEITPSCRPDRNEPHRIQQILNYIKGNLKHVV

[1] = biological target: Epidermal growth factor receptor (Homo sapiens, UniProt P00533); test: Inhibition of EGFR in human RPMI-8226 cells incubated for 2 hrs by ELISA; type: cell-based
[2] = biological target: Vascular endothelial growth factor receptor 2 (Homo sapiens, UniProt P35968); test: Inhibition of VEGFR2 in human RPMI-8226 cells incubated for 2 hrs by ELISA; type: cell-based
Tubulin = test: Inhibition of Tubulin in human RPMI-8226 cells incubated for 2 hrs by ELISA; type: cell-based; how it was run: as §1
RPMI-8226 [3] = test: Induction of apoptosis in human RPMI-8226 cells assessed as BAX level incubated for 24 hrs by ELISA (reference value: 56 +/- […]); type: functional
RPMI-8226 [4] = test: Induction of apoptosis in human RPMI-8226 cells assessed as Bcl-2 level incubated for 24 hrs by ELISA (reference value: 4.857 +/- […]); type: functional
RPMI-8226 [5] = test: Induction of apoptosis in human RPMI-8226 cells assessed as PARP-1 level incubated for 24 hrs by ELISA (reference value: 0.151 +/- […]); type: functional
RPMI-8226 [6] = test: Induction of apoptosis in human RPMI-8226 cells assessed as Caspase-3 level incubated for 24 hrs by ELISA (reference value: 35.3 pg/ml); type: functional
RPMI-8226 [7] = test: Induction of apoptosis in human RPMI-8226 cells assessed as Caspase-7 level incubated for 24 hrs by ELISA (reference value: 0.359 +/- 0.016 ng/ml); type: functional
RPMI-8226 [8] = test: Induction of apoptosis in human RPMI-8226 cells assessed as Caspase-9 level incubated for 24 hrs by ELISA (reference value: 1.63 +/- […]); type: functional
RPMI-8226 [9] = test: Induction of ROS accumulation in human RPMI-8226 cells incubated for 2 hrs by ELISA (reference value: 26.06 +/- […]); type: functional

Histone deacetylase 2, sequence (Q92769 whole entry): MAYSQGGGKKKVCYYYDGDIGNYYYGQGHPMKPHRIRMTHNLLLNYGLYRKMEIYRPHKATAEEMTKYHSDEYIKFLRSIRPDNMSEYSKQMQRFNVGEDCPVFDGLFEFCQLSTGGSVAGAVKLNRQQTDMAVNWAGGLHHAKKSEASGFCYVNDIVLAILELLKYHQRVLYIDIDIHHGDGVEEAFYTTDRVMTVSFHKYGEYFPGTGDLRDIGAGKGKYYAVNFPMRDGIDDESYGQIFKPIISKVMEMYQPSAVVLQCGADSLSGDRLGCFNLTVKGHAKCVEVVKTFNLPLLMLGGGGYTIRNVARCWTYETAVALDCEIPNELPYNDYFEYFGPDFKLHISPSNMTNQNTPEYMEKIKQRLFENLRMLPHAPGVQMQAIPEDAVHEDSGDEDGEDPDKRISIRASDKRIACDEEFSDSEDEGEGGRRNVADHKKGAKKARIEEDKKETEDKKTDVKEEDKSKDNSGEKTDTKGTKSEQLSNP
Histone deacetylase 1, sequence (Q13547 whole entry): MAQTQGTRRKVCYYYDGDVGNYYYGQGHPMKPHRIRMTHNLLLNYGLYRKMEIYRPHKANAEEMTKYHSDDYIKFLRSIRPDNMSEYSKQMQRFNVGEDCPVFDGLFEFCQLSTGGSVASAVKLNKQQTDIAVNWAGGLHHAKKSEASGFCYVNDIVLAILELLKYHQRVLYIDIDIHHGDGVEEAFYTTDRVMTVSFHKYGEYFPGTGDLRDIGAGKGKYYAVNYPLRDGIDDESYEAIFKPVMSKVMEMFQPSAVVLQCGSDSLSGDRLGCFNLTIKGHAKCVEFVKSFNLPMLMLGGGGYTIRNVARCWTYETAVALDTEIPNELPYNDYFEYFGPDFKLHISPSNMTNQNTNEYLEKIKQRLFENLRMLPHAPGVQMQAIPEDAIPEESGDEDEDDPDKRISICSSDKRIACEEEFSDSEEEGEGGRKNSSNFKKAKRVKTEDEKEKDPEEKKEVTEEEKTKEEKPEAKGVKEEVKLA
Histone deacetylase 3, sequence (O15379 whole entry): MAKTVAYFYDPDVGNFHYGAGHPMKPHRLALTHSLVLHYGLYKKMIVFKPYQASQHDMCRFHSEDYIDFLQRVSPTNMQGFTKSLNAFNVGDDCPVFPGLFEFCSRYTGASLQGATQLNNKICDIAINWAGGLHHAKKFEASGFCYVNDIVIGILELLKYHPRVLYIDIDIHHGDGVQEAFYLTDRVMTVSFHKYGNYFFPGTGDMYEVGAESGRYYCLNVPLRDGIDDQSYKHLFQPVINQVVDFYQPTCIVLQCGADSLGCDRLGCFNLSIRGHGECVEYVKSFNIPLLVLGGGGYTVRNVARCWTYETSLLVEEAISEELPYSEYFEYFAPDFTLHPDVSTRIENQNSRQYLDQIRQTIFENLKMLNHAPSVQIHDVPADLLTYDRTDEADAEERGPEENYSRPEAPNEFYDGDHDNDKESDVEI
Vascular endothelial growth factor receptor 2, sequence (P35968 whole entry): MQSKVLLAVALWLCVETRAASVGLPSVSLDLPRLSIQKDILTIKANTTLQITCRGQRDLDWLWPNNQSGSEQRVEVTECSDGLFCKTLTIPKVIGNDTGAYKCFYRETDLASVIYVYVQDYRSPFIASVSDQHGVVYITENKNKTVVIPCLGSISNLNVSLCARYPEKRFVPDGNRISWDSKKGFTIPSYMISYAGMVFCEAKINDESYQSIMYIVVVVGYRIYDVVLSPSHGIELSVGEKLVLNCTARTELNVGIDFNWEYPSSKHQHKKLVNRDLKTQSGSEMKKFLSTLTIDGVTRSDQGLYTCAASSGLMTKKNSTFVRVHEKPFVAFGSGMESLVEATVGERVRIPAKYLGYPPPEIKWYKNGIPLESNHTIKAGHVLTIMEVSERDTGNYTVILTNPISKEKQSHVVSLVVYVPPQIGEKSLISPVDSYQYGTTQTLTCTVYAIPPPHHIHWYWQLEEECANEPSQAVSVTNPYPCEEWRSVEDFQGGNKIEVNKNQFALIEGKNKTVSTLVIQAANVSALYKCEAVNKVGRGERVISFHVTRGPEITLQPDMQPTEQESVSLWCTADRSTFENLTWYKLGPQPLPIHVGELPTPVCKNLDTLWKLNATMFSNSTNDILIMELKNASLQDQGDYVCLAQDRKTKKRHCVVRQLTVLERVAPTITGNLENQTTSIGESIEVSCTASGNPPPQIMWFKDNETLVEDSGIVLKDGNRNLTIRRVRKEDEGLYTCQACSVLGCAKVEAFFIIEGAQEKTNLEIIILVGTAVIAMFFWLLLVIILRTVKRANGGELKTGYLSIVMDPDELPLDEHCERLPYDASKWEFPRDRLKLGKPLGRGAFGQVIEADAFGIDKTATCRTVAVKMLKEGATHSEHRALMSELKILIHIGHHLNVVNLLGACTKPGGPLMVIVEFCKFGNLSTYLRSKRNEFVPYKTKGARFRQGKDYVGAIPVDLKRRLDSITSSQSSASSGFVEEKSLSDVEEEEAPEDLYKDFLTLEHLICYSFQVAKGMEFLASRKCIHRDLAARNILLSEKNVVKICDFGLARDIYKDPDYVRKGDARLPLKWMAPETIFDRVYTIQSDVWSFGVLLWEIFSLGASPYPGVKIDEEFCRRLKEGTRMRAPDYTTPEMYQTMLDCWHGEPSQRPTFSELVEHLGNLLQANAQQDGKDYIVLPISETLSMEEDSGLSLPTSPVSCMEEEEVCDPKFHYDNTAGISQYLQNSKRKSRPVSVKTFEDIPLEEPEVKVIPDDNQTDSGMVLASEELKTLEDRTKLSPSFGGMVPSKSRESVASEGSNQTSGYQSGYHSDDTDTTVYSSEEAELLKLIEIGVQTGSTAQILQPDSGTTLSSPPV
Epidermal growth factor receptor, sequence (P00533 whole entry): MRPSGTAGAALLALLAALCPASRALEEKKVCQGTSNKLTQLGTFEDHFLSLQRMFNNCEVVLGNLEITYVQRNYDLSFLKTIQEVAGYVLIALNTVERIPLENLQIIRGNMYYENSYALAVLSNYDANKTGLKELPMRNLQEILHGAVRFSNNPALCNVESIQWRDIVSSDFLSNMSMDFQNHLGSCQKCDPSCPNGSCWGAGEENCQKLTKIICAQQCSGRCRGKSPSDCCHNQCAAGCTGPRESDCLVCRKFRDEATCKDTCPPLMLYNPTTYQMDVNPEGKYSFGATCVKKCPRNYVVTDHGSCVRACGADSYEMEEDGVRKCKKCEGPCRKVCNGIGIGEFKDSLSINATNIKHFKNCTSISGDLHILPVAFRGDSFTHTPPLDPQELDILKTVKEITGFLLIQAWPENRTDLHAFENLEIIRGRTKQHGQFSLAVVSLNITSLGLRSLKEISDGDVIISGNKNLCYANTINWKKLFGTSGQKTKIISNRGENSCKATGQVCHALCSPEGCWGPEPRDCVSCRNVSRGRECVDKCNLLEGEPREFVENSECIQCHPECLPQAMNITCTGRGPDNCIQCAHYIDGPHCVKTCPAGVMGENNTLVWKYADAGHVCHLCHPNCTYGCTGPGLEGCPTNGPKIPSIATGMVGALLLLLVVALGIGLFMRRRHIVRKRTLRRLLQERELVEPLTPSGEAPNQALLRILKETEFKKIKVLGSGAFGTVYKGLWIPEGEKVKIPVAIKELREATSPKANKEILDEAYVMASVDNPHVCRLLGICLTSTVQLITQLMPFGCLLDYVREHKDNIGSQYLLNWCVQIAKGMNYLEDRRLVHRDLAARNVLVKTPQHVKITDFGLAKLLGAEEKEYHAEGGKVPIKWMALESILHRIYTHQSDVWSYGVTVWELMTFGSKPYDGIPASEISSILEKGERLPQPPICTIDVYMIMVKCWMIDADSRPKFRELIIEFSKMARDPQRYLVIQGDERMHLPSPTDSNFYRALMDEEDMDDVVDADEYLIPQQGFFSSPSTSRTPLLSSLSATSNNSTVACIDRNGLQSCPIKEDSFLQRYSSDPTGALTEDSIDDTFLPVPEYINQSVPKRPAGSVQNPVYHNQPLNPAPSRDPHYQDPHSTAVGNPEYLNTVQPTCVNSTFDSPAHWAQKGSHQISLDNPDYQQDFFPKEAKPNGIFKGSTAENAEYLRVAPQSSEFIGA

IC50 (Histone deacetylase 1): 1530 nM
IC50 (Histone deacetylase 2): 2900 nM
IC50 (Histone deacetylase 3): 3000 nM
IC50 (Histone deacetylase 8): 47 nM
IC50 [1]: 36 nM
IC50 [2]: 388 nM
IC50 (Tubulin): 9.77 nM
SMILES: COc1ccc(/C=C/C(=O)c2nnn(-c3ccc(Cl)cc3)c2C)cc1OC

SMILES: CN[C@@H]1C[C@H]2O[C@@](C)([C@@H]1OC)n1c3ccccc3c3c4c(c5c6ccccc6n2c5c31)C(=O)NC4 [STAUROSPORINE]
Activity (RPMI-8226 [3]): 336.16 pg/mL
Activity (RPMI-8226 [4]): 0.4081 ng/mL
Activity (RPMI-8226 [5]): 0.245 ng/mL
Activity (RPMI-8226 [6]): 449.8 pg/mL
Activity (RPMI-8226 [7]): 1.508 ng/mL
Activity (RPMI-8226 [8]): 24.97 ng/mL

SMILES: COc1cc2ncnc(Nc3ccc(F)c(Cl)c3)c2cc1OCCCN1CCOCC1 [GEFITINIB]
Activity (RPMI-8226 [9]): 80.92 pg/mL

IC50 (Histone deacetylase 1): 620 nM
IC50 (Histone deacetylase 2): 800 nM
IC50 (Histone deacetylase 3): 1180 nM
IC50 (Histone deacetylase 8): 72 nM
SMILES: CC(C)C[C@H](NC(=O)[C@H](Cc1ccccc1)NC(=O)c1cnccn1)B(O)O [BORTEZOMIB]
